Data from paper PMC3839847 (Current topics in medicinal chemistry, 2012).

What was measured:
CXCL12 = CXCL12 (Homo sapiens, UniProt P48061); assay: 2D 1H-15N HSQC NMR titration, fragment binding to CXCL12; conditions: for CXCL12 chemical shift perturbations: 2D NMR titration, no meaningful affinity value could be fitted; for LE: ligand efficiency: free energy of binding divided by number of non-hydrogen atoms (kcal/mol/non-hydrogen atom)
[1] = test system: CXCL12-induced chemotaxis of THP-1 monocytes; assay: in vitro chemotaxis assay, THP-1 monocytes with CXCL12; assay type: cell-based; conditions: read-out: IC50 of chemotaxis to CXCL12, 10 nM CXCL12
In short: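 Chemotaxis in vitro used THP-1 monocytes, which express CXCR4 endogenously, exposed to CXCL12 with or without each tetrazole fragment.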

[2] = test system: CCL2 (MCP-1), activates the CCR2 receptor; assay: chemotaxis assay repeated with CCL2; assay type: cell-based; conditions: data not shown

| Compound | CXCL12 chemical shift perturbations (CXCL12) | Kd (CXCL12) [µM] | LE (CXCL12) | other results |
| --- | --- | --- | --- | --- |
| CC(=O)Nc1ccccc1-c1nnn[nH]1 [Compound 10, N-(2-(1H-Tetrazol-5-yl)phenyl) acetamide] | small chemical shift perturbations |  |  |  |
| O=C(Nc1ccccc1-c1nnn[nH]1)c1ccccc1 [Compound 11, N-(2-(1H-Tetrazol-5-yl)phenyl)benzamide] |  | 13 ± 7 | 0.33 |  |
| CC(=O)Nc1cccc(-c2nnn[nH]2)c1 [Compound 12, N-(3-(1H-tetrazol-5-yl)phenyl)acetamide] | small chemical shift perturbations |  |  |  |
| O=C(Nc1cccc(-c2nnn[nH]2)c1)c1ccccc1 [Compound 13, N-(3-(1H-tetrazol-5-yl)phenyl)benzamide] |  | 50 ± 16 | 0.29 |  |
| CC(=O)Nc1ccc(-c2nnn[nH]2)cc1 [Compound 14, N-(4-(1H-tetrazol-5-yl)phenyl)acetamide] | small chemical shift perturbations |  |  |  |
| O=C(Nc1ccc(-c2nnn[nH]2)cc1)c1ccccc1 [Compound 15, N-(4-(1H-tetrazol-5-yl)phenyl)benzamide] |  | 64 ± 23 | 0.29 |  |
| O=C(Nc1ccccc1)Nc1ccccc1-c1nnn[nH]1 [Compound 16, 1-(2-(1H-Tetrazol-5-yl)phenyl)-3-phenylurea] |  | 327 ± 92 | 0.23 |  |
| O=C(Nc1ccccc1)Nc1cccc(-c2nnn[nH]2)c1 [Compound 17, 1-(3-(1H-tetrazol-5-yl)phenyl)-3-phenylurea] |  | 126 ± 23 | 0.25 |  |
| O=C(Nc1ccccc1)Nc1ccc(-c2nnn[nH]2)cc1 [Compound 18, 1-(4-(1H-Tetrazol-5-yl)phenyl)-3-phenylurea] |  | 24 ± 28 | 0.30 |  |
| O=C(Nc1ccc(-c2nn[nH]n2)cc1)Nc1cccc2ccccc12 [Compound 25] |  |  |  | IC50 [1]: 111 ± 24 µM; specificity for CXCL12- versus CCL2-induced migration [2]: specifically inhibits CXCL12-induced migration |
